Screening results as filed in PubChem.
Most compounds without a hit are left out; they make up all but 9.4% or so of the library.
Mdm2-MdmX inh: human Mdm2/MdmX binding inhibition | SaOS-2 split-luciferase Mdm2/MdmX complementation, luminescence | inhibition, % at 8 µM | actives 3% (n = 330,000);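 active = inhibition of at least 50% at 8 µM in the primary screen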
Target sequence (O15151 whole entry, looked up): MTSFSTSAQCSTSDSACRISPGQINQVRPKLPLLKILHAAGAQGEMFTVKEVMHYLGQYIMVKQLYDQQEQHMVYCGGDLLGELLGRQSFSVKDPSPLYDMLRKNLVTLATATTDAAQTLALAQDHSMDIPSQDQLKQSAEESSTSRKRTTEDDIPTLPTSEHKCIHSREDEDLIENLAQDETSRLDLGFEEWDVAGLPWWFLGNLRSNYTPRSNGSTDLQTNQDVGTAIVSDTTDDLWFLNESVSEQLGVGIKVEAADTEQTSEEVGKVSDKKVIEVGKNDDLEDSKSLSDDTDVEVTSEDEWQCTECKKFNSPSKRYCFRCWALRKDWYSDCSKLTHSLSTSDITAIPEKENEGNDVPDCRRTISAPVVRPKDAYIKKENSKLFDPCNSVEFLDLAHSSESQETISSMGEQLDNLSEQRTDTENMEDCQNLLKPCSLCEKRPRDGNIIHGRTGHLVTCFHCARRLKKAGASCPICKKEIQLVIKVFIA
Target sequence (Q00987 whole entry, looked up): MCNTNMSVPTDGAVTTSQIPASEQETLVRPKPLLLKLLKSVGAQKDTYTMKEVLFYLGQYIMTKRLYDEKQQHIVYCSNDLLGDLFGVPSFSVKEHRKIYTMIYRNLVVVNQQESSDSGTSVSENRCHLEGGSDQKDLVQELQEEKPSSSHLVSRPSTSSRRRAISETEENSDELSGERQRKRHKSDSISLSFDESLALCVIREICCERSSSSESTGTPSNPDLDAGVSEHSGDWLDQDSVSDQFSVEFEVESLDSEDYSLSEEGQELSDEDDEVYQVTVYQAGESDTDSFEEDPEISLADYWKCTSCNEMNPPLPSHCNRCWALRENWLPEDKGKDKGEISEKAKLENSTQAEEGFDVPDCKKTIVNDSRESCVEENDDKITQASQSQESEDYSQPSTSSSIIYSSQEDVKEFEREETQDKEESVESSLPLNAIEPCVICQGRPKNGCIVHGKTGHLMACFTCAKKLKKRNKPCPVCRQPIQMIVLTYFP
Beta cell apopt: beta cell apoptosis inhibition; INS-1E cytokine-induced death, ATP luminescence, 48 h; percent of positive-control rescue, neutral wells zero; protection from apoptosis, % (test concentration not listed); actives 0.8% (n = 300,000);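 active = Every replicate reaches about 75%, or at least half do and their mean reaches it too, limit read from the data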;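 note: 0% = cytokine-treated negative control wells and 100% = positive control rescue; higher means more ATP so stronger rescue from cytokine killing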
T cruzi repl: T. cruzi replication inhibition. actives 1.4% (n = 300,000). inhibition, % (no concentration beside the values). T. cruzi beta-gal in NIH3T3, luminescence, 90 h. AID 1885;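 active = mean inhibition across valid replicates above about 55%, limit read from the data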;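 note: signal also drops with host cell toxicity which is not excluded here; 0% = plate median of DMSO wells and 100% = zero luminescence signal; higher percent means less beta-gal luminescence so fewer parasites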
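System – NIH/3T3 host cells with β-galactosidase reporter T. cruzi · Doses – single 50 nL compound addition per well in DMSO · Reagent – 5000 T. cruzi trypomastigotes/well · Medium – Low-serum DMEM with 2% FBS · Timing – ≥90 h infection period, 3 h prior cell attachment · Evaluation – parasite load inhibition, % · Technique – GalScreen luminescence, 60 min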
L major viab: inhibitors of Leishmania major promastigote growth; Leishmania major promastigotes, resazurin fluorescence viability; actives 9% (n = 200,000); inhibition, % at 10 µM; in the data active = inhibition above about 50%;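 note: promastigotes grown with compound for 44 hours at 28 °C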
SKKanGAS inh: inhibitors of SKKanGAS S. pyogenes growth in kanamycin (SK-promoter or general growth effect); actives 1.3% (n = 300,000); AID 1662; BacTiter-Glo, 6 h; inhibition, % at 7.5 µM;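 active = mean replicate score, as percent of positive control median, at least 50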;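 note: strain carries kanamycin resistance gene driven by streptokinase promoter and grows in 40 µg/ml kanamycin; loss of luminescence reflects streptokinase promoter inhibition or plain growth inhibition; 0% = median of DMSO wells and 100% = positive control at its reference dose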
CSC inhib: blocks cancer stem cells; inhibition, % at 7.5 µM; actives 1.1% (n = 300,000); AID 2717; cancer stem cell-like cells viability, luminescence; in the data active = inhibition above about 75%; tested in HMLE shEcad cells
L major 1uM: inhibitors of Leishmania major promastigote growth, repeat at 1 uM; inhibition, % at 1 µM; L. major promastigote growth, resazurin fluorescence, 48 h; AID 1258; actives 13% (n = 1,100); shares compounds with L major viab;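 active = inhibition above about 50% in both repeat tests, limit read from the data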
Mdm2-MdmX conf: human Mdm2/MdmX binding inhibition, confirmed | shares compounds with Mdm2-MdmX inh | luminescent assay | inhibition, % at 8 µM | actives 55% (n = 10,000); in the data active = inhibition above about 40%
FLuc counter: full-length luciferase inhibition in Mdm2/MdmX counter-screen. AID 504607. shares compounds with Mdm2-MdmX inh. SaOS-2 full-length luciferase counterscreen, luminescence. inhibition, % at 8 µM. actives 77% (n = 6,200);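 active = mean inhibition at 8 µM reaching about 37%, which flags the compound as non-specific, limit read from the data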;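 note: p53-null SaOS-2 cells with luciferase driven by a doxycycline-inducible promoter; compound on cells about two nights before reading with doxycycline added after day one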
Numbers without * were called inactive; nt = no result given.

SMILES | Mdm2-MdmX inh | Beta cell apopt | T cruzi repl | L major viab | SKKanGAS inh | CSC inhib | L major 1uM | Mdm2-MdmX conf | FLuc counter
COCCN(Cc1cc2ccc(C)cc2[nH]c1=O)S(=O)(=O)c1ccccc1 | -13.4 | -2.9 | 8.9 | nt | -1.6 | -7.1 | nt | nt | nt
CC(NC(=O)CSc1nc2sc3c(c2c(=O)n1-c1ccccc1)CCCC3)c1ccccc1 (stereo not given) | 51.1* | nt | 47.4 | 69.4* | 8.7 | nt | 39.1 | 23.4 | nt
O=C(NCc1ccc(Cl)cc1)C1CCC(=O)N(C2CCCCCC2)C1 (stereo not given) | 5.6 | nt | -4.0 | nt | 4.7 | -1.5 | nt | nt | nt
CCCCCCCCCCCCCCCC[n+]1ccc(C(N)=O)cc1 | 78.1* | 7.5 | nt | 100.2* | nt | nt | 8.9 | 77.0* | 57.4*
CCOC(=O)c1cnc(/N=C/N(C)C)s1 | 3.1 | -4.0 | -7.7 | 3.1 | 3.5 | -8.6 | nt | nt | nt
N#CC(c1cccc(Cl)c1)c1ccc2c(C(F)(F)F)cc(C(F)(F)F)nc2n1 (stereo not given) | 98.1* | 114.1* | 20.1 | 99.8* | 95.0* | 107.1* | 59.5* | 94.0* | 57.2*
COC(=O)[C@@H]1CC[C@H](C)[C@@H](c2ccc(C)cc2)N1C(=O)c1ccc(/C=N/O[C@@H](C)CN2CCCCc3nc(C)c(C)cc32)cc1 | 89.2* | 15.6 | 41.3 | 99.5* | 17.1 | 89.8* | -7.8 | 25.3 | nt
O=C(CCCO)c1ccc2c(c1)OCCO2 | 12.4 | -8.1 | -11.0 | -0.7 | -6.2 | -6.0 | nt | nt | nt
C(=N\Nc1nc(N2CCCC2)nc(N2CCCC2)n1)/c1ccccc1OCc1ccccc1 | 28.2 | nt | 8.1 | 3.5 | 2.1 | 14.9 | nt | nt | nt
CCCCCOc1ccc(Br)cc1/C(C)=N/NC1=NCCN1 | 85.7* | 45.4 | 54.8* | 100.4* | 3.3 | -3.1 | 34.8 | 67.2* | 62.6*
O=C(CCCN1CCC(O)(c2ccc(Br)cc2)CC1)c1ccc(F)cc1 | 23.1 | 1.8 | nt | nt | nt | 7.3 | nt | nt | nt
O=C(OCCN1CCOCC1)c1ccc2c(c1)OCCO2 | -56.2 | -9.7 | -7.6 | -2.6 | 3.4 | 1.6 | nt | nt | nt
Oc1ccc(/C=N/N=C/c2ccc(O)c(O)c2)cc1O | -5.0 | -0.9 | -8.9 | nt | 1.3 | 40.7 | nt | nt | nt
CC(C)(C)c1ccc(C(=O)NCCCN2CCN(CCCNC(=O)c3ccc(C(C)(C)C)cc3)CC2)cc1 | 94.6* | nt | 25.9 | 99.5* | 7.6 | 101.7* | -7.8 | 95.1* | 57.1*
FC(F)(F)c1nnc(-c2ccccc2)nc1Sc1ccccc1 | 52.4* | 5.2 | 15.6 | 51.9* | 16.5 | 43.9 | 39.4 | 18.4 | nt
Cc1ccc2[nH]c(=O)c3cc(C(=O)N(C)c4ccccc4C)sc3c2c1 | 42.7 | 10.2 | 21.9 | nt | 4.2 | nt | nt | nt | nt
O=P(CCCCCCCCCP(=O)(c1ccccc1)c1ccccc1)(c1ccccc1)c1ccccc1 | 65.6* | nt | 60.8* | 93.1* | 36.1 | 37.8 | -5.1 | 29.8 | nt
CCOC(=O)c1cccc(Nc2nc(-c3cccnc3)nc3ccccc23)c1 | 70.0* | 41.6 | 31.5 | 91.8* | 13.2 | 92.1* | 21.2 | 36.4 | nt
COc1cc2c(C#N)c(N3CCN(c4ccccc4OC)CC3)nc(N)c2c(N)n1 | 74.5* | 9.5 | 32.1 | 73.2* | 71.7* | 2.1 | 33.2 | 29.9 | nt
CCOc1ccccc1N1CCN(C(=O)CCCc2nc3ccccc3s2)CC1 | -6.8 | -1.1 | -6.5 | 1.9 | 2.1 | -5.7 | nt | nt | nt
O=C(Nc1nc(-c2ccccc2)cs1)C1COc2ccccc2O1 (stereo not given) | -7.1 | -2.8 | 0.7 | 3.4 | 7.9 | -8.2 | nt | nt | nt
S=C(NCCc1ccccc1)N1CCN(C23CC4CC(CC(C4)C2)C3)CC1 | 22.6 | -5.1 | 38.8 | 28.3 | -3.8 | 53.3 | nt | nt | nt
Cc1nn(C)c(C)c1/C=N/N=C1\CCC2C3CCc4cc(O)ccc4C3CCC12C (stereo not given) | 57.1* | -4.7 | 15.6 | 97.8* | 23.4 | 15.5 | 2.3 | 20.8 | nt
O=S(=O)(Nc1ccc(-c2ccc3nncn3n2)cc1)c1cccs1 | 11.1 | nt | -4.1 | nt | 5.3 | -2.4 | nt | nt | nt
Cc1cc(NC(=O)C(C)Sc2nc(-c3ccccc3)cc(=O)[nH]2)no1 (stereo not given) | -10.8 | -1.0 | -11.7 | nt | 1.7 | -1.1 | nt | nt | nt
SMILES | Mdm2-MdmX inh | Beta cell apopt | T cruzi repl | L major viab | SKKanGAS inh | CSC inhib | L major 1uM | Mdm2-MdmX conf | FLuc counter
NCC12CC3CC(C1)CC(c1ccc(Cl)cc1)(C3)C2 | 96.4* | 0.5 | 63.7* | 100.4* | 0.4 | 1.3 | 93.6* | 27.9 | nt
Cc1c(Cl)cccc1N/C(SCC(=O)N1CCCCCC1)=C(/C#N)c1nc2ccccc2s1 | 90.6* | 40.4 | 42.1 | 99.6* | 11.3 | 5.0 | 18.7 | 65.9* | 36.0
O=C(COCc1ccccc1)N[C@@H]1c2ccccc2CC[C@@H]1OCc1ccccc1 | 2.2 | nt | nt | nt | nt | nt | nt | nt | nt
COc1ccc(/C=C2\CN(Cc3ccccc3)C/C(=C\c3ccc(OC)cc3OC)C2=O)c(OC)c1 | 66.6* | 9.1 | 80.8* | 71.3* | -1.9 | 12.7 | -1.8 | 60.5* | 63.2*
O=[N+]([O-])c1ccccc1C1Nc2cccc3cccc(c23)N1 | 92.9* | 6.8 | -4.7 | 96.7* | 16.1 | 12.3 | -9.0 | 41.8* | 26.9
CC1CC2(C)Oc3ccccc3CC2C(C)C1CNCCCN(C)C (stereo not given) | 96.7* | 21.4 | 51.0 | 100.5* | 5.4 | 49.0 | 23.3 | 99.6* | 55.0*
COCCNC(=O)Cn1nc(-c2ccc(Cl)cc2)c2ccccc2c1=O | 23.9 | 0.4 | -12.3 | nt | 0.3 | -8.4 | nt | nt | nt
CC(C)(C)[C@]1(O)CCN2C[C@H]3c4ccccc4CCc4cccc(c43)[C@@H]2C1 | 66.5* | 3.5 | 30.2 | 57.2* | 2.5 | -4.2 | 14.9 | 36.3 | 84.5*
CC(=O)c1ccc(-c2ccc(C(=O)N3CCCc4ccccc43)o2)cc1 | 0.6 | -0.7 | 9.7 | 5.2 | -32.7 | -2.5 | nt | nt | nt
O=C(NNC1=NCCC1)C1CC1 | 15.8 | -1.1 | -11.4 | 0.2 | nt | -11.5 | nt | nt | nt
CCCCCCCCCCCCCCCC[n+]1cccc(C(=O)N(CC)CC)c1 | 77.1* | 90.7* | 43.8 | 100.4* | 91.7* | 142.8* | 79.4* | 66.5* | 17.8
CC(C)c1cc(CN2CCN(Cc3ccc(F)c(F)c3)C(CCO)C2)[nH]n1 (stereo not given) | 15.9 | 8.2 | 21.7 | 6.4 | -5.4 | -3.4 | nt | nt | nt
CCCCCCCCCCCCCCCC[n+]1ccc(/C=N/O)cc1 | 96.5* | 123.0* | nt | 100.4* | nt | 100.2* | 101.0* | 100.0* | 7.5
O=C(O)/C(=C\C(=O)c1ccccc1)Nc1ccccc1 | 16.0 | -1.6 | -16.8 | nt | -1.4 | -18.2 | nt | nt | nt
COc1cc(-c2cc(C(=O)Nc3ccncc3)c3ccccc3n2)cc(OC)c1OC | 17.6 | 18.9 | nt | nt | nt | nt | nt | nt | nt
